These results are taken from ChEMBL document CHEMBL1153428, “Synthesis and structure-activity relationships of amide derivatives of (4,4-difluoro-1,2,3,4-tetrahydro-5H-1-benzazepin-5-ylidene)acetic acid as selective arginine vasopressin V2 receptor agonists” (Bioorg Med Chem, 2009).

Structures are written as SMILES. The source made the active and inactive calls. No cut-off for these calls is given here.

For assay [1], the target named is T1, Vasopressin V2 receptor (Homo sapiens, UniProt P30518). As to the kind of experiment: Displacement of [3H]vasopressin from human V2 receptor expressed in CHO cells. In kind it is cell-based.
For assay [2], the target named is Vasopressin V1a receptor (Homo sapiens, UniProt P37288). As to the kind of experiment: Displacement of [3H]vasopressin from human V1a receptor expressed in CHO cells. Format: cell-based. Put shortly:
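Membrane receptors from CHO cells expressing human V1a were used in a radioligand competition binding format. Ki values come from triplicate assays.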
(In general: In a radioligand displacement assay an active substance lowers the binding of a labelled ligand.)

The species entered for assay [3] is Homo sapiens. Put plainly: Selectivity for human V1a receptor to human V2 receptor.
The target of assay [4] is T1, Vasopressin V2 receptor. As to the kind of experiment: Agonist activity at human V2 receptor expressed in CHO cells assessed as increase in cAMP level. In kind it is functional, cell-based. Put shortly:
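CHO cells stably expressing human V2 were grown in α-MEM with 10% FBS and 0.1% amethopterin at 37 °C, then serum-starved for 24 h. Compound was added in α-MEM with 1 mmol/L IBMX and 0.1% BSA for 10 min at 37 °C. Cells were lysed in PBS with 0.2% Triton X-100 and cAMP was read by HTRF. EC50 was derived by logistic regression; Emax was expressed as % of the AVP maximum. Assays were run in triplicate.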
Background: cAMP levels reflect the balance of adenylyl cyclase and phosphodiesterase activity.

Assay [5] concerns the target T1, Vasopressin V2 receptor. Put plainly: Intrinsic activity at human V2 receptor expressed in CHO cells assessed as increase in cAMP level relative to arginine vasopressin. Format: functional, cell-based. The procedure, abridged: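 CHO cells stably expressing human V2 receptors, grown in α-MEM with 10% FBS, serum-starved 24 h. Compound added in α-MEM with 1 mmol/L IBMX and 0.1% BSA, 10 min at 37 °C. Cells lysed in PBS with 0.2% Triton X-100; cAMP read by HTRF. Maximum response expressed as % of AVP maximum (100%); triplicate.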

In assay [6] the test system is Rattus norvegicus. Put plainly: Antidiuretic effect in iv dosed water-loaded Wistar rat assessed as suppression of urinary excretion within 4 hrs. In kind it is functional, organism-based. To be noted: Urine.
For assay [7], the target named is Cytochrome P450 2C9 (Homo sapiens, UniProt P11712). As to the kind of experiment: Inhibition of recombinant CYP2C9 by fluorescent P450 inhibition assay.
The target in assay [8] is Cytochrome P450 2C19 (Homo sapiens, UniProt P33261). As to the kind of experiment: Inhibition of recombinant CYP2C19 by fluorescent P450 inhibition assay.
For assay [9], the target named is Cytochrome P450 2D6 (Homo sapiens, UniProt P10635). Put plainly: Inhibition of recombinant CYP2D6 by fluorescent P450 inhibition assay.
The target in assay [10] is Cytochrome P450 3A4 (Homo sapiens, UniProt P08684). Put plainly: Inhibition of CYP3A4 in human liver microsome assessed as 1'-hydroxymidazolam formation by competitive inhibition assay. A general note: Microsomes from liver hold many membrane-bound enzymes, among them those of drug oxidation.
Chain of Cytochrome P450 3A4 (P08684 whole entry): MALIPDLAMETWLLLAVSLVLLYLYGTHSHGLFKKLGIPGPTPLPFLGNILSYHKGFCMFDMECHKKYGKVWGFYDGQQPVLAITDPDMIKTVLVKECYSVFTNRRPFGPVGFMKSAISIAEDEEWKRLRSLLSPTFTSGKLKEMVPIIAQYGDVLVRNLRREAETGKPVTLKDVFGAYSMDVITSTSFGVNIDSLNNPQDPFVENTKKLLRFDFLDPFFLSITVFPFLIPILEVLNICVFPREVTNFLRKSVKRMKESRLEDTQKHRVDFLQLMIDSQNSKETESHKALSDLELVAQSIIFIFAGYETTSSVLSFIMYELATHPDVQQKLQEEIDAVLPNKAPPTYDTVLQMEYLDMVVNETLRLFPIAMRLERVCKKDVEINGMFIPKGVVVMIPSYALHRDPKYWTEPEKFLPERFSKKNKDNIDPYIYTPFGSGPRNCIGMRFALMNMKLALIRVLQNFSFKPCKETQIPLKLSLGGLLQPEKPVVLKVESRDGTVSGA

T1 sequence (P30518 whole entry): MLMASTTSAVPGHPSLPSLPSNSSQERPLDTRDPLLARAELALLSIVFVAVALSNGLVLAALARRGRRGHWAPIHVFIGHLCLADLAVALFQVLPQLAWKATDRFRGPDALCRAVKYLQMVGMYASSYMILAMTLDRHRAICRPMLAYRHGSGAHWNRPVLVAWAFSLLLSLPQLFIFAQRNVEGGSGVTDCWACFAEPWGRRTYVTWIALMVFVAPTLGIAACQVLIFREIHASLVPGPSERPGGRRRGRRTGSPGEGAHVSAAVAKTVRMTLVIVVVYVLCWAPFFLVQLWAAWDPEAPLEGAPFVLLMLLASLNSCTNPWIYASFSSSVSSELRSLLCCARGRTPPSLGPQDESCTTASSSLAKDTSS
Chain of Vasopressin V1a receptor (P37288 whole entry): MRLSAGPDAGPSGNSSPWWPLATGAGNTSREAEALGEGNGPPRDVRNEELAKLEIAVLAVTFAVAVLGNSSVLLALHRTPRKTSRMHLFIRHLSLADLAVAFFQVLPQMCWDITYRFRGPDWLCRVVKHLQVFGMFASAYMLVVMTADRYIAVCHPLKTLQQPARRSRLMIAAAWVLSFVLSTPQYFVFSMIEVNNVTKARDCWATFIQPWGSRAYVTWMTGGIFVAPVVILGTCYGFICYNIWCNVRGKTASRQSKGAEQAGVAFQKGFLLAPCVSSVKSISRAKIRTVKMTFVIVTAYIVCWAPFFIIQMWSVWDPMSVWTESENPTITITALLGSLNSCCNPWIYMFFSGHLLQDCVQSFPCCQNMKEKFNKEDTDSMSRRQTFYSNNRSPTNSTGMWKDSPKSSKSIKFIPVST
Chain of Cytochrome P450 2C9 (P11712 whole entry): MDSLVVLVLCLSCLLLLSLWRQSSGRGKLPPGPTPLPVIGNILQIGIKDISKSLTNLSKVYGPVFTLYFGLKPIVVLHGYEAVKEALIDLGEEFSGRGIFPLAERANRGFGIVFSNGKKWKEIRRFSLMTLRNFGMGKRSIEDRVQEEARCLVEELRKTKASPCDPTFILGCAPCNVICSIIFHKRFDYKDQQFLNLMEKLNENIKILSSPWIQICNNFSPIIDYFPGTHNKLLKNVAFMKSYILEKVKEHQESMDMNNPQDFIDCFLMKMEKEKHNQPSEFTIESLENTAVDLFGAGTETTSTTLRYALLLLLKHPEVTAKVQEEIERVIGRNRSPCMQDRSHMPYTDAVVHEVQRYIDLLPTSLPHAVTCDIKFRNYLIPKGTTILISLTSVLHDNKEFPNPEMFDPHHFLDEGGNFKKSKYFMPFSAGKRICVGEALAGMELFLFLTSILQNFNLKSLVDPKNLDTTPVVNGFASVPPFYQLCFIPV
Chain of Cytochrome P450 2C19 (P33261 whole entry): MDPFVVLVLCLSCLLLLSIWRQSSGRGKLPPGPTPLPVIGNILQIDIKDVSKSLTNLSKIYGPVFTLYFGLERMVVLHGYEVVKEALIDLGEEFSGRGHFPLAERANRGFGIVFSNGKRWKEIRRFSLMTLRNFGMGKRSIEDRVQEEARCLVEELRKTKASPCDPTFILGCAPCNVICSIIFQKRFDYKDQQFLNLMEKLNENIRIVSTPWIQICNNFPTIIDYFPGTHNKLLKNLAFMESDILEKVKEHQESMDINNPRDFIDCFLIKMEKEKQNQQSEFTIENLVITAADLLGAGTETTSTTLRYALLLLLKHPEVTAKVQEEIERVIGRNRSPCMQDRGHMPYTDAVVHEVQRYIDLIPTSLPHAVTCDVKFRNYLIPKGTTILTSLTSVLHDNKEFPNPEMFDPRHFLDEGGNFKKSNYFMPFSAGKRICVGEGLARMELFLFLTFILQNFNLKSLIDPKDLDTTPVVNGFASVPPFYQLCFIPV
Chain of Cytochrome P450 2D6 (P10635 whole entry): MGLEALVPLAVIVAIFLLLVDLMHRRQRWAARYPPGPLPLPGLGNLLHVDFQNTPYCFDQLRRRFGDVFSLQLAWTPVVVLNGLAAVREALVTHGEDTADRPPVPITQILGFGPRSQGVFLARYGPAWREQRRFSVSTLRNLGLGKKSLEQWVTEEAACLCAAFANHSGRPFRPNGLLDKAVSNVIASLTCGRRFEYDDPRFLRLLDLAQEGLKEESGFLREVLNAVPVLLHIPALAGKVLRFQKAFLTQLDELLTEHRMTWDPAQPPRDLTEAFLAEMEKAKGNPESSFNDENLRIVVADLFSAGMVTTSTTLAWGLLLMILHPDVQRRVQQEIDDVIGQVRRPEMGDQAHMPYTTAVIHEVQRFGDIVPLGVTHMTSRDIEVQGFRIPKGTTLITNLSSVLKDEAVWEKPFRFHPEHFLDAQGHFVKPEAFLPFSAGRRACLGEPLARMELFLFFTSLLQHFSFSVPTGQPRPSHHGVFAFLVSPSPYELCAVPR

As usually defined, the Ki is the dissociation constant of the complex between target and ligand, obtained from inhibition or displacement. A low value points to higher affinity. In the case of `Cc1ccn(-c2ccc(C(=O)N3CCC(F)(F)/C(=C\C(=O)NCc4cccnc4)c4ccccc43)c(Cl)c2)n1`, the Ki worked out at 0.021 µM in assay [1] and 0.04 µM in assay [2]. Besides, the Ratio Ki in assay [3] came out at 1.9.
`Cc1ccn(-c2ccc(C(=O)N3CCC(F)(F)/C(=C\C(=O)NCc4ccccn4)c4ccccc43)c(Cl)c2)n1` came in with a Ki in [2] of 0.026 µM.
As for `Cc1ccn(-c2ccc(C(=O)N3CCC(F)(F)/C(=C\C(=O)NCc4cccc(N(C)C)n4)c4ccccc43)c(Cl)c2)n1`, the Ki in assay [1] was 0.011 µM; in [2] it was 0.048 µM. In addition, in assay [3], the Ratio Ki is 4.4.
By EC50 is commonly meant the midpoint of the concentration-response curve. One may read the Emax as the maximal effect, on the per cent scale that the assay sets. As to `Cc1ccn(-c2ccc(C(=O)N3CCC(F)(F)/C(=C\C(=O)NCCO)c4ccccc43)c(Cl)c2)n1`, the Ki in assay [1] turned out to be 0.0097 µM; in [2], 0.028 µM. Moreover, the 50% effective concentration (EC50) in assay [4] is 0.0063 µM. Further, the Emax in assay [5] was found to be 93.9%. The result in assay [6] was Active.
For the molecule `Cc1ccn(-c2ccc(C(=O)N3CCC(F)(F)/C(=C\C(=O)NCCN(C)C)c4ccccc43)c(Cl)c2)n1`, the figures for the Ki in [1] and in assay [2] were 0.053 µM and 0.059 µM, respectively. Besides, in assay [3], the Ratio Ki amounted to 1.1.
Taken in the same sequence, the figures for `Cc1ccn(-c2ccc(C(=O)N3CCC(F)(F)/C(=C\C(=O)NCc4nc5ccccc5[nH]4)c4ccccc43)c(Cl)c2)n1` were 0.012 µM, 0.072 µM and 6.
For `Cc1ccn(-c2ccc(C(=O)N3CCC(F)(F)/C(=C\C(=O)NCc4cnccn4)c4ccccc43)c(Cl)c2)n1`, the results for the Ki in assay [1] and in assay [2] were 0.014 µM and 0.057 µM, respectively. Also, the Ratio Ki in [3] was found to be 4.1.
Taken in the same sequence, the figures for `Cc1ccn(-c2ccc(C(=O)N3CCC(F)(F)/C(=C\C(N)=O)c4ccccc43)c(Cl)c2)n1` were 0.033 µM, 0.19 µM and 5.8.
In the case of `CCCNC(=O)/C=C1/c2ccccc2N(C(=O)c2ccc(-n3ccc(C)n3)cc2Cl)CCC1(F)F`, the values for the Ki in assay [1] and in assay [2] were 0.018 µM and 0.013 µM, respectively. In addition, the Ratio Ki in assay [3] worked out at 0.72.
Taken in the same sequence, the figures for `Cc1ccn(-c2ccc(C(=O)N3CCC(F)(F)/C(=C\C(=O)NCc4nc5ccccc5s4)c4ccccc43)c(Cl)c2)n1` were 0.011 µM, 0.055 µM and 5.
The matching figures for `Cc1ccn(-c2ccc(C(=O)N3CCC(F)(F)/C(=C\C(=O)NCc4ccncn4)c4ccccc43)c(Cl)c2)n1`: 0.011 µM, 0.044 µM and 4.
Taken in the same sequence, the figures for `Cc1ccn(-c2ccc(C(=O)N3CCC(F)(F)/C(=C\C(=O)NCc4ccco4)c4ccccc43)c(Cl)c2)n1` were 0.027 µM, 0.072 µM and 2.7.
Regarding `Cc1ccn(-c2ccc(C(=O)N3CCC(F)(F)/C(=C\C(=O)NCc4ccccc4)c4ccccc43)c(Cl)c2)n1`, the results for the Ki in assay [1] and in assay [2] were 0.019 µM and 0.043 µM, respectively. The Ratio Ki in assay [3] is 2.3.
Consider `Cc1ccn(-c2ccc(C(=O)N3CCC(F)(F)/C(=C\C(=O)NCc4cccc(C#N)n4)c4ccccc43)c(Cl)c2)n1`, for which the Ki stood at 0.0074 µM in assay [1] and 0.022 µM in assay [2]. Besides, the Ratio Ki in [3] worked out at 3.
As for `Cc1ccn(-c2ccc(C(=O)N3CCC(F)(F)/C(=C\C(=O)NCc4cccnn4)c4ccccc43)c(Cl)c2)n1`, the values for the Ki in assay [1] and in [2] were 0.0034 µM and 0.043 µM, respectively. The concentration giving a half-maximal response (EC50) in [4] was 0.016 µM. In addition, the Emax in assay [5] is 86.4%. The result in [6] was Active.
`COc1cccc(CNC(=O)/C=C2/c3ccccc3N(C(=O)c3ccc(-n4ccc(C)n4)cc3Cl)CCC2(F)F)n1`: the Ki turned out to be 0.016 µM in assay [1] and 0.047 µM in assay [2]. Also, the Ratio Ki in assay [3] turned out to be 2.9.
As for `Cc1ccn(-c2ccc(C(=O)N3CCC(F)(F)/C(=C\C(=O)NCc4cccc(N)n4)c4ccccc43)c(Cl)c2)n1`, the Ki in assay [1] came to 0.01 µM; in assay [2], 0.038 µM. The Ratio Ki in [3] amounted to 3.8.
As a reminder, the IC50 is the concentration that inhibits the measured activity by half. Consider `Cc1ccn(-c2ccc(C(=O)N3CCC(F)(F)/C(=C\C(=O)O)c4ccccc43)c(Cl)c2)n1`, for which the results for the inhibition constant Ki in [1] and in [2] were 0.025 µM and 6.3 µM, respectively. In addition, the Ratio Ki in [3] came to 252. Also, the EC50 in [4] came out at 0.0042 µM. The Emax in [5] is 92.4%. The IC50 is greater than 20 µM in [7], greater than 20 µM in [8], 11 µM in assay [9] and greater than 20 µM in assay [10]. The result in assay [6] was inactive.
On to `Cc1ccn(-c2ccc(C(=O)N3CCC(F)(F)/C(=C\C(=O)NCC(N)=O)c4ccccc43)c(Cl)c2)n1`, for which the results for the Ki in assay [1] and in assay [2] were 0.011 µM and 0.04 µM, respectively. Besides, the Ratio Ki in [3] turned out to be 3.6.
In the case of `Cc1ccn(-c2ccc(C(=O)N3CCC(F)(F)/C(=C\C(=O)NCC(=O)O)c4ccccc43)c(Cl)c2)n1`, the inhibition constant (Ki) in [1] is 0.022 µM; in assay [2], 0.23 µM. Moreover, the Ratio Ki in assay [3] came out at 10.
The molecule `Cc1cccc(CNC(=O)/C=C2/c3ccccc3N(C(=O)c3ccc(-n4ccc(C)n4)cc3Cl)CCC2(F)F)n1` returned a Ki in assay [2] of 0.03 µM. Moreover, the Ratio Ki in [3] is 5.4.
For `Cc1ccn(-c2ccc(C(=O)N3CCC(F)(F)/C(=C\C(=O)NCc4nccs4)c4ccccc43)c(Cl)c2)n1`, the Ki came out at 0.011 µM in assay [1] and 0.043 µM in assay [2]. For the same molecule, the Ratio Ki in assay [3] turned out to be 3.9.
Regarding `Cc1ccn(-c2ccc(C(=O)N3CCC(F)(F)/C(=C\C(=O)NCc4ccncc4)c4ccccc43)c(Cl)c2)n1`, the Ki is 0.02 µM in assay [1] and 0.015 µM in assay [2]. Moreover, the Ratio Ki in assay [3] was determined as 0.75.
